Published values pooled from the literature.
Each line is one published result; the experiments were not run side by side.
Medium: plasma

Compound | system | conditions | endpoint | result
Cc1nn2c(-c3c(C)nn(C)c3-c3ccc(C(F)(F)F)cc3)nc(CO)c2c(=O)[nH]1 | male Wistar rat | intravenous, 1 mg/kg | clearance | 28 mL/min/kg
Cl.Clc1ccc2c(c1)nc(N1CCNCC1)n2Cc1ccccc1 | rat | intravenous, 1 mg/kg | clearance | 144 mL/min/kg
Oc1c(Br)cc(Cl)c2cccnc12 | Sprague-Dawley rat | intravenous, 2 mg/kg | clearance | 27.8 mL/min/kg
CCc1nc(C(N)=O)c(Nc2ccc(N3CCC(N4CCN(C)CC4)CC3)c(OC)c2)nc1NC1CCOCC1 | rat | oral, 10 mg/kg | CL/F | 0.9 L/h
COCCOC(=O)C1=C(C)NC(C)=C(C(=O)OC(C)C)C1c1cccc([N+](=O)[O-])c1 (stereo not shown) | male Sprague-Dawley rat | intravenous, 3 mg/kg | clearance | 0.025 mL/min/kg
COc1ccc2c(=O)n(C)c(-c3ccccc3)nc2c1 | male Sprague-Dawley rat | intravenous, 2 mg/kg | clearance | 39 mL/min/kg
CCCC[C@@H]1NC(=O)[C@H](Cc2ccc(O)cc2)NC(=O)[C@@H]2CCCN2C(=O)[C@H](CC(=O)O)NC(=O)[C@H](C)NC(=O)[C@H](Cc2ccccc2)NC(=O)[C@@H]2CSCCC(=O)N3CN(CN(C3)C(=O)CCSC[C@@H](C(=O)N[C@@H](C)C(N)=O)NC1=O)C(=O)CCSC[C@H](NC(C)=O)C(=O)N[C@@H](CC(C)(C)C)C(=O)N1CCC[C@H]1C(=O)N[C@@H](CCC(=O)O)C(=O)N[C@H](CCCCNC(=O)CCc1cn(CCOCCOCCOCCOCCOCCOCCOCCOCCOCCOCCNC(=O)CCOCCN(CCOCCC(=O)NCCOCCOCCOCCOCCOCCOCCOCCOCCOCCOCCn3cc(CCC(=O)NCCCC[C@H]4NC(=O)[C@H](CCC(=O)O)NC(=O)[C@@H]5CCCN5C(=O)[C@H](CC(C)(C)C)NC(=O)[C@@H](NC(C)=O)CSCCC(=O)N5CN6CN(C5)C(=O)CCSC[C@H](NC(=O)[C@H](Cc5ccc(O)cc5)NC(=O)[C@@H]5CCCN5C4=O)C(=O)N[C@@H](Cc4ccccc4)C(=O)N[C@@H](C)C(=O)N[C@@H](CC(=O)O)C(=O)N4CCC[C@H]4C(=O)N[C@@H](Cc4ccc(O)cc4)C(=O)N[C@@H](CCCC)C(=O)N[C@H](C(=O)N[C@@H](C)C(N)=O)CSCCC6=O)nn3)CCOCCC(=O)NCCOCCOCCOCCOCCOCCOCCOCCOCCOCCOCCn3cc(CCC(=O)N[C@H]4CSCCC(=O)N5CN6CN(C5)C(=O)CCSC[C@H](NC(=O)[C@@H](CC(=O)O)NC(=O)[C@H](Cc5cccc7ccccc57)NC(=O)[C@@H]5CCCN5C4=O)C(=O)N[C@@H](CCSC)C(=O)N[C@@H](CCCCNC(=N)N)C(=O)N[C@@H](CC(=O)O)C(=O)N[C@@H](Cc4c[nH]c5ccccc45)C(=O)N[C@@H](CO)C(=O)N[C@@H]([C@@H](C)O)C(=O)N4CCC[C@H]4C(=O)N4C[C@H](O)C[C@H]4C(=O)N[C@@H](Cc4c[nH]c5ccccc45)C(=O)N[C@H](C(N)=O)CSCCC6=O)nn3)nn1)C(=O)N1CCC[C@H]1C(=O)N[C@@H](Cc1ccc(O)cc1)C(=O)N2 | rat | intravenous, 2 mg/kg | clearance | 12 mL/min/kg
CNCc1cc(-c2ccccc2F)n(S(=O)(=O)c2cccnc2)c1 | Sprague-Dawley rat | oral, 10 mg/kg | CL/F | 293 mL/min/kg
C=CC(=O)Nc1cc(Nc2nccc(Nc3cc(Cl)c(F)cc3C(C)(C)O)n2)c(OC)cc1N1CC[C@@H](N(C)C)C1 | Wistar rat | intravenous, 3 mg/kg | clearance | 30.8 mL/min/kg
CNC(=O)c1c(C)oc2cc(Oc3ncnc4cc(OC)c(OC)cc34)ccc12 | Sprague-Dawley rat | oral, 1 mg/kg, single dose | CL/F | 3.5 mL/min/kg
COc1ccc2c(Cc3ccccc3F)c3[n+](cc2c1OC)CCc1cc2c(cc1-3)OCO2.[Br-] | rat | intravenous, 5 mg/kg | clearance | 672 mL/min/kg
CCOC(=O)[C@@]12C[C@@H]1[C@@H](n1ccc3c(NC)nc(C#Cc4ccc(Cl)s4)nc31)[C@H](O)[C@@H]2O | male Sprague-Dawley rat | intravenous, 0.5 mg/kg | clearance | 302 mL/min/kg
O=C(Nc1cc(F)c(F)c(F)c1)c1ccc(F)c(S(=O)(=O)NCc2cccc(B(O)O)c2)c1 | male Sprague-Dawley rat | intravenous, 2 mg/kg | clearance | 137 mL/min/kg
